Rows were chosen to be rich in hits. Some 0.72% of all compounds tested hit in one or more screens of this group.
bIAP inhibitor: intestinal alkaline phosphatase (bovine) inhibition. 190,000 tested, under 10 active. purified bovine IAP, CDP-star luminescence, 30 min. AID 1019. inhibition, % at 20 µM;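 active = over 50% inhibition of intestinal alkaline phosphatase at 20 µM in the single-dose screen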
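System: Purified bovine intestinal alkaline phosphatase (IAP) enzyme | Input: IAP diluted 1/65,000,000 in the well | Also added: CDP-star chemiluminescent phosphatase substrate, 30 µM final | Dosing: 20 µM single dose | Times: Enzyme reaction for 30 min at room temperature | Detection: Luminescence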
bIAP activator: increases bovine intestinal alkaline phosphatase activity. activation factor at 20 µM. purified bovine IAP, CDP-star luminescence, 30 min; active compounds read high; fold of DMSO-control signal, blank-subtracted. 200,000 compounds, 0.17% hits;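 active = activation factor of 2 or more at 20 µM, a signal rise over negative controls twice the positive control's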
hIAP block: blocks human intestinal alkaline phosphatase; P09923; 330,000 compounds, 0.12% hits; purified IAP, CDP-Star luminescence, 30 min; inhibition, % at 10 µM; AID 2544;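 active = inhibition reaching a set limit with compound at 10 µM in the primary screen, cut at about 35% in these data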
Target sequence (P09923 whole entry, looked up): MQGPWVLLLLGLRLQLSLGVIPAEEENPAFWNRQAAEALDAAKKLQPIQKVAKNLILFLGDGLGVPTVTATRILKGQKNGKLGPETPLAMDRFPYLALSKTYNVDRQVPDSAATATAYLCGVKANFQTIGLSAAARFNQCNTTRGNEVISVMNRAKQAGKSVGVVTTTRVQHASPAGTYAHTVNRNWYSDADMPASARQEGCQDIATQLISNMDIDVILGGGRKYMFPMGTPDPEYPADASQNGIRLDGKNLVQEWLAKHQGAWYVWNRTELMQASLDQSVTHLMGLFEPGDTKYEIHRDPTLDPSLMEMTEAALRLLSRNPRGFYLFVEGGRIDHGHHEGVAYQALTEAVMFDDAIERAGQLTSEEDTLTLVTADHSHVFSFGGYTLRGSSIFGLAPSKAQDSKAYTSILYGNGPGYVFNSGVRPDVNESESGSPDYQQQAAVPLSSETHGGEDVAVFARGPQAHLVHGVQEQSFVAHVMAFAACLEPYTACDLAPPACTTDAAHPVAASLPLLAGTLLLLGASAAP
hIAP activ: human IAP activation; P09923; purified human IAP, CDP-Star luminescence, 30 min; active compounds read high; 1 = vehicle-only enzyme, 0 = enzyme-free background; activation factor at 10 µM; 330,000 compounds, 0.16% hits; AID 2524;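 active = activation factor of the enzyme at least 2-fold when tested at 20 µM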
mIAP block: blocks mouse intestinal alkaline phosphatase. inhibition, % at 10 µM. purified mouse IAP, CDP-Star luminescence, 30 min. AID 2806. 330,000 compounds, 0.2% hits;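 active = inhibition of at least 40% at 10 µM in the primary screen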
mIAP act: mouse IAP activation. muIAP, CDP-Star luminescence, 30 min; active compounds read high; 1 = vehicle-only enzyme signal, 0 = enzyme-free wells. activation factor at 10 µM. 330,000 compounds, 0.24% hits. AID 2805;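 active = activation factor of at least 2 at 20 µM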
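Assay system: mouse IAP enzyme / Compound: DMSO-dissolved test compounds / Timing: 30 min, room temperature / Measured by: luminescence from enzymatic CDP-Star hydrolysis / Control set: DMSO-only wells, enzyme-free buffer wells as negative control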
mIAP inh confirm: mouse IAP inhibition confirmation. shares compounds with mIAP block. purified mouse IAP, CDP-Star luminescence, 30 min. inhibition, % at 10 µM. 11,000 compounds, 4.7% hits;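 active = inhibition of at least 40% at 10 µM in either of the two replicates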
Large screens that a line does not name were inactive (follow-up assays come after a bar, where shown).

Clc1ccc(N2N=C(c3cccs3)CC2c2ccco2)cc1 (stereo unspecified)	none
CCOC(=O)c1ccc(Nc2ncnc3nc[nH]c23)cc1	none
CCOc1ccccc1N1CCN(S(=O)(=O)c2ccc3c4c(cccc24)C(=O)N3)CC1	mIAP block 59 | mIAP inh confirm 56
O=C1NC(=Nc2ccc(O)cc2)S/C1=C/c1ccco1	mIAP block 57 | mIAP inh confirm 77
O=C(COC(=O)c1ccc(NC(=O)C2CC=CCC2C(=O)O)cc1)c1ccccc1 (stereo unspecified)	none (no result: bIAP inhibitor, bIAP activator)
O=C(N/N=C/c1ccc([N+](=O)[O-])o1)c1ccccc1NS(=O)(=O)c1cccs1	mIAP block 53 (no result: bIAP inhibitor, bIAP activator) | mIAP inh confirm 62
Cc1ccnc(NC(=O)c2ccc3[nH]c(=O)c(=O)[nH]c3c2)c1	none (no result: bIAP inhibitor, bIAP activator)
CCN(CC)c1ccc2cc(-c3nc4ccccc4[nH]3)c(=O)oc2c1	none
O=C(O)c1ccc2nc(-c3ccco3)c(-c3ccco3)nc2c1	mIAP block 48 | mIAP inh confirm 66
C=CCSC1=N/C(=C\C=C\c2ccco2)C(=O)S1	mIAP block 53 | mIAP inh confirm 65
NC(=S)c1cc2cc(Cl)ccc2oc1=O	none (no result: bIAP inhibitor, bIAP activator)
CC(C)(C)c1ccc(NC(=O)NC2CCCc3ccccc32)cc1 (stereo unspecified)	mIAP act 6.2 (no result: bIAP inhibitor, bIAP activator) | mIAP inh confirm inactive
O=C(Cc1ccc2c(c1)OCO2)NN=Cc1ccc([N+](=O)[O-])o1	mIAP block 54 (no result: bIAP inhibitor, bIAP activator) | mIAP inh confirm 69
O=c1nc2s/c(=C\c3ccco3)c(=O)n2nc1Cc1ccc(F)cc1	mIAP block 46 | mIAP inh confirm 58
Oc1cccc(C=NCc2ccccc2)c1O	mIAP block 58 | mIAP inh confirm 63
O=C(CSc1nnc(COc2ccccc2Cl)o1)Nc1ccccc1	none (no result: bIAP inhibitor, bIAP activator)
CC(=O)c1c(C)oc2ccc(N(C(C)=O)S(=O)(=O)c3cccc4cccnc34)cc12	none (no result: bIAP inhibitor, bIAP activator)
S=c1[nH]nc(COc2ccccc2)n1/N=C/C=C/c1ccco1	mIAP block 51 (no result: bIAP inhibitor, bIAP activator) | mIAP inh confirm 58
Nc1ncc(Br)cc1S(=O)(=O)NCCc1ccccc1	none (no result: bIAP inhibitor, bIAP activator)
O=C(C1COc2ccccc2O1)N1CCN(Cc2ccc(Br)cc2F)CC1 (stereo unspecified)	none (no result: bIAP inhibitor, bIAP activator)
COCCCn1c(=O)c2ccccc2n(CC(=O)NC2CCCCC2)c1=O	none (no result: bIAP inhibitor, bIAP activator)
O=C1NC(=Nc2ccc3ccccc3c2)S/C1=C/c1ccco1	mIAP block 56 | mIAP inh confirm 57
O=C(Nc1ccc2c(c1)CCC2)Nc1ccc(F)cc1F	none (no result: bIAP inhibitor, bIAP activator)
CN1CCN(S(=O)(=O)c2ccc3[nH]c(=O)oc3c2)CC1	mIAP block 43 | mIAP inh confirm 59
Cc1ccc(O)c(/C=N/NC(=O)C2=NNC(c3ccccc3)(c3ccccc3)C2)c1	none (no result: hIAP block, hIAP activ, mIAP block, mIAP act)
CC(NC(=S)NCc1ccc(F)cc1)C12CC3CC(CC(C3)C1)C2 (stereo unspecified)	mIAP act 4.1 | mIAP inh confirm inactive
CNC(=O)c1[nH]cnc1C(=O)Nc1ccccc1	none (no result: bIAP inhibitor, bIAP activator)
COc1ccc(S(=O)(=O)N2CCCCCC2)cc1NC(=O)Cc1n[nH]c(=O)c2ccccc12	none (no result: bIAP inhibitor, bIAP activator)
COc1ccc(C(C(=O)NC2CCCC2)N(Cc2cccnc2)C(=O)Cc2cccs2)cc1OC (stereo unspecified)	none (no result: bIAP inhibitor, bIAP activator)
COc1ccc(Br)cc1/C=c1\sc2nc(-c3ccco3)nn2c1=O	mIAP block 60 | mIAP inh confirm 70
COc1cc(NC(=O)Cn2c(=O)n(-c3cccc(C)c3)c(=O)c3c(C)c(C)sc32)cc(OC)c1	none
Cc1ccc(/C=C2\SC(=S)N(/N=C/c3cc([N+](=O)[O-])ccc3O)C2=O)o1	mIAP block 82 | mIAP inh confirm 86
O=C(COC(=O)C1CC(=O)N(CCc2ccccc2)C1)c1ccc[nH]1 (stereo unspecified)	none (no result: bIAP inhibitor, bIAP activator)
Cc1nc2cc(-c3ccsc3-n3c(C)ccc3C)[nH]n2c(=O)c1Cl	mIAP block 63 | mIAP inh confirm 78
FC(F)(F)c1cccc(CNC(=S)Nc2ccccc2)c1	none
